Measurements from the array DNA melting data of Ke et al. (doi:10.1101/2024.01.08.574731).

What was measured:
[1] = folding enthalpy; higher = less favourable; fluorescence melt of hairpins on a sequencing array, two-state fit; conditions: sodium 0.088 M
Outline: (§1)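 Bootstrapped two-state fits yielded melting temperature and folding enthalpy for library hairpins. Cy3 fluorescence, with annealed Cy3 and quencher oligos, was imaged on a sequenced MiSeq flow cell in 50 mM Na-HEPES pH 8.0, 25 mM NaCl in 2.5 °C steps up to 60 °C, and normalised to pre-quench Cy3 and to control constructs. Four replicates were combined by inverse variance, and fitted temperatures were raised by 9.35 °C to match UV melts.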

[2] = melting temperature; fluorescence melt of hairpins on a sequencing array, two-state fit, raised by 9.35 °C to match UV melts; conditions: sodium 0.088 M
Outline: as §1

| Sequence | folding enthalpy [1] | Tm [2] |
| --- | --- | --- |
| AGTTGGAAACAACT (((((....))))) | -19.9 kcal/mol | 43.2 °C |
| GATCTCTAGCGAGATC ((((((....)))))) | -23.1 kcal/mol | 49.9 °C |
| GTGCTCCGAAAGGAACAC (((.(((....))).))) | -46.5 kcal/mol | 52.2 °C |
| GCCATGCGAAAGCGGGGC (((..((....))..))) | -35 kcal/mol | 65.3 °C |
| GATCATTACATGATC ((((((...)))))) | -33.8 kcal/mol | 50.2 °C |
| GTCCGTGGAAACACAGAC (((.(((....))).))) | -28.2 kcal/mol | 40.5 °C |
| GCGACTTCTCGC ((((....)))) | -25.7 kcal/mol | 47.8 °C |
| GGGTTAGCGAAAGCTCCC (((..(((....)))))) | -23.7 kcal/mol | 41.8 °C |
| GCACAGCGAAAGCTAGGC ((..(((....)))..)) | -15.4 kcal/mol | 45.2 °C |
| GCGGGCGAAAGCCCTCGC ((((((....)))..))) | -13.1 kcal/mol | 50 °C |
| TTGTAGAAATACAA (((((....))))) | -6.32 kcal/mol | 24.9 °C |
| GCCTCGCGAAAGCAGGGC (((..((....))..))) | -20.6 kcal/mol | 60.8 °C |
| GATAGCGGAAACGCCATC (((.(((....))).))) | -15.5 kcal/mol | 35.1 °C |
| GATCTGATTTCAGATC ((((((....)))))) | -34.4 kcal/mol | 51.4 °C |
| GCACTTACGAAAGTATGC (((..(((....)))))) | -18.1 kcal/mol | 30.3 °C |
| GCTCTGCGAAAGCAAGC (((.(((....)))))) | -16.8 kcal/mol | 48.2 °C |
| GATCATGGGTATGATC ((((((....)))))) | -34.6 kcal/mol | 46.7 °C |
| GCTACCGAAAGGTTAGC ((((((....))).))) | -28 kcal/mol | 52.7 °C |
| GCGACAGGAAACCGTCGC (((((.(....).))))) | -43.4 kcal/mol | 58.8 °C |
| GCGTGATCGAAAGATCGC (((..(((....)))))) | -15.6 kcal/mol | 47.5 °C |
| GCATAGGGAAACCTATGC (((((((....))))))) | -44.2 kcal/mol | 61.7 °C |
| CGAGACGGAAACGTGTCG (((.(((....))).))) | -37.6 kcal/mol | 52.1 °C |
| GGTTTCGAAAGAACCACC ((((((....)))..))) | -17.1 kcal/mol | 34.4 °C |

| Sequence | folding enthalpy [1] | Tm [2] |
| --- | --- | --- |
| GAGCTGGGAAACTAGCTC (((((.(....).))))) | -38.7 kcal/mol | 52.5 °C |
| GTGTCGGGAAACCGGCAC (((.(((....))).))) | -45.1 kcal/mol | 60.8 °C |
| GCCCTACGAAAGTAAGGC (((.(((....))).))) | -31.3 kcal/mol | 47.4 °C |
| GATTAACGAAAGTTCATC (((.(((....))).))) | -24.6 kcal/mol | 33.9 °C |
| GGTAGCGGAAACGCCACC (((.(((....))).))) | -24.8 kcal/mol | 48.3 °C |
| GTTGATCGAAAGATAAC (((.(((....)))))) | -13.3 kcal/mol | 28.9 °C |
| GAGATGGGAAACCATTTC ((.((((....)))).)) | -26.8 kcal/mol | 35 °C |
| GCAGCGCGAAAGCTATGC (((..((....))..))) | -16.8 kcal/mol | 45.2 °C |
| GATACAGGAAACTGTGTC ((.((((....)))).)) | -25.9 kcal/mol | 44.9 °C |
| GTAATGCCGAAAGGCTAC (((..(((....)))))) | -9.18 kcal/mol | 26.8 °C |
| GATACAGGAAACTGTACC (.(((((....))))).) | -15.4 kcal/mol | 31.1 °C |
| GAACGCGAAAGCGGTTC ((((((....))).))) | -14.3 kcal/mol | 57.3 °C |
| GCGGGCGCCGC ((((...)))) | -9.79 kcal/mol | 60.6 °C |
| GGTAGACGAAAGTCCACC (((.(((....))).))) | -23.8 kcal/mol | 46.3 °C |
| GCCCCGCGAAAGCAAGGC (((..((....))..))) | -16.2 kcal/mol | 46.5 °C |
| GCCTCCGGAAACGAAGGC ((((.((....)).)))) | -28.3 kcal/mol | 48.8 °C |
| GCGTGAGGAAACTCACAC (.(((((....))))).) | -13.8 kcal/mol | 42.3 °C |
| GTTTCGGGAAACTGAAAC (((((.(....).))))) | -27.5 kcal/mol | 46.9 °C |
| GCCGGGCGAAAGCACTGC ((.(.((....)).).)) | -18.6 kcal/mol | 50.8 °C |
| GTGAGCGAAAGCTAACAC ((((((....)))..))) | -15.4 kcal/mol | 44 °C |
| GATCATCTCATGATC ((((((...)))))) | -37.7 kcal/mol | 50 °C |
| GATCAACTCTTGATC ((((((...)))))) | -35.7 kcal/mol | 42.3 °C |
| GGAGAGGGAAACCTCTTC (.(((((....))))).) | -21.5 kcal/mol | 45.8 °C |

| Sequence | folding enthalpy [1] | Tm [2] |
| --- | --- | --- |
| GATCCCTCTGGGATC ((((((...)))))) | -31.3 kcal/mol | 66.6 °C |
| GGCATGGGAAACTGTGCC ((((..(....)..)))) | -29.8 kcal/mol | 48.2 °C |
| GATCATGGAAACATGACC (.(((((....))))).) | -17.4 kcal/mol | 36.1 °C |
| GTCCGGGGAAACCTGGAC ((((.((....)).)))) | -36.6 kcal/mol | 55.5 °C |
| GATCCTCACCAGGATC ((((((....)))))) | -38.6 kcal/mol | 50.9 °C |
| GAAGAAGGAAACTCCTTC ((((.((....)).)))) | -19.2 kcal/mol | 30.7 °C |
| GGATCCGAAAGGAGATCC ((((((....)))..))) | -24 kcal/mol | 44.8 °C |
| GATCAACTTTTGATC ((((((...)))))) | -30.7 kcal/mol | 43.2 °C |
| GGATTCGAAAGAATTCC ((((((....))).))) | -20.4 kcal/mol | 42.6 °C |
| GGGTTAGAAATAACCC ((((((....)))))) | -36.4 kcal/mol | 53.1 °C |
| GGCTAACGAAAGTTCGCC (((.(((....))).))) | -44.2 kcal/mol | 52.9 °C |
| GAATTTGGAAACAAATCC (.(((((....))))).) | -13.9 kcal/mol | 29.2 °C |
| GATCGGGTGACCGATC ((((((....)))))) | -36.4 kcal/mol | 67 °C |
| GTCTATGGAAACACAGAC ((((.((....)).)))) | -21 kcal/mol | 31.6 °C |
| CCACAGAAATGTGG (((((....))))) | -18.5 kcal/mol | 50.5 °C |
| GCGGCGCCCGC ((((...)))) | -15.9 kcal/mol | 60.9 °C |
| GGAGGCGAAAGCCTTTCC ((((((....)))..))) | -10.3 kcal/mol | 32.4 °C |
| CGTGGCGGAAACGCGACG (((.(((....))).))) | -35.6 kcal/mol | 57.7 °C |
| GAAAGACGAAAGTCTTC (((.(((....)))))) | -12.6 kcal/mol | 44.3 °C |
| GAGTTAGGAAACCAACTC (((((.(....).))))) | -32.5 kcal/mol | 35.4 °C |
| GCCCATGGAAACATAGGC (((.(((....))).))) | -28.1 kcal/mol | 38.3 °C |
| GCTGGTGCGAAAGCAAGC (((..(((....)))))) | -14.5 kcal/mol | 43 °C |
| GCCAGAGGAAACTTTGGC ((((.((....)).)))) | -32.8 kcal/mol | 47.4 °C |
